The results in this text go back to ChEMBL document CHEMBL3875227, “Electrophilic Helical Peptides That Bond Covalently, Irreversibly, and Selectively in a Protein-Protein Interaction Site” (ACS Med Chem Lett, 2017).

For one series, the target named is T1, Bcl-2-related protein A1 (Homo sapiens, UniProt Q16548).
T1 sequence (Q16548 whole entry): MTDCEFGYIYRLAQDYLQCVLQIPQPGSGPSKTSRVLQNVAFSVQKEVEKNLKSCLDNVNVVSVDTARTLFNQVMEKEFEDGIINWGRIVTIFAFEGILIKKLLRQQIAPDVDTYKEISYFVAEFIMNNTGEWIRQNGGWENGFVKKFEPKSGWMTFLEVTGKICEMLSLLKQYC
The series can be described thus: Inhibition of FITC-betaA-DIIRNIARHLAQVGDSMRSI-NH2 binding to recombinant human Bcl2A1 (1 to 152 residues) BH3 binding site expressed in Escherichia coli measured after 2 hrs by fluorescence polarization assay. Conditions: for Ki: read-out: Ki(app). In short, it runs like this:
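Competitive fluorescence polarization: Bcl2A1 (15 nM) with FITC-Bid tracer (5 nM), protein/tracer 3:1 to keep fluorescence measurable, exposed to increasing peptide concentrations for 2 h. IC50 read from inhibition curves; apparent Ki derived from it.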

Series [1] is described as follows: Metabolic stability in human serum at 25 uM measured up to 6 hrs. The format is ADME.
Series [2] deals with T2, Bcl-2-related protein A1 (Homo sapiens) (UniProt Q16548).
T2 sequence (whole entry): T1 sequence (Q16548 whole entry)
Conditions: 500 nM.

Series [3] can be described thus: Stability of the compound in DTT buffer at 50 uM and pH 7.2 measured after 1 to 17 hrs by mass spectra analysis. The format is physicochemical. Conditions: pH 7.2, 50 µM. Summed up: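 Peptide held in 1 mM dithiothreitol over several hours to follow its integrity.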
The target in series [4] is T2, Bcl-2-related protein A1 (Homo sapiens). Conditions: 500 nM. This is another data set of the same source.
The target is the same in series [5]. The experiment in a line: Binding affinity to Bcl2A1 in human U937 cells assessed as Bcl2A1 modification at 5 to 50 uM measured after overnight incubation by Western blot analysis. As to conditions: U-937. The format is cell-based. In short, it runs like this:
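Live U937 cells incubated with peptide for 24 h at 37 °C, then lysed. Covalent Bcl2A1 modification detected by Western blot.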
(In general: A western blot detects proteins with antibodies after separation by electrophoresis.)

Series [6] shares this target. The series can be described thus: Reversible inhibition of FITC-betaA-DIIRNIARHLAQVGDSMRSI-NH2 binding to recombinant human Bcl2A1 (1 to 152 residues) BH3 binding site expressed in Escherichia coli preincubated for 1 hr with 2 fold diluted Bcl2A1 prior to FITC-betaA-DIIRNIARHLAQVGDSMRSI-NH2 addition measured every minute over 3.5 hrs by fluorescence polarization assay. Summed up: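 Bcl2A1 2-fold serially diluted (250 to 0.25 nM), preincubated 1 h with peptide at several protein/peptide ratios. FITC-Bid (5 nM) then added and fluorescence polarization recorded as titration binding curves. Buffer in place of peptide as control.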
(In fluorescence polarisation assays a small probe gives low polarisation when free and higher when bound to something large.)

Series [7] has the same target. The experiment in a line: Binding affinity to Bcl2A1 (unknown origin) overexpressed in human HeLa cells at 50 uM measured after 24 hrs by Western blot analysis. Format: cell-based.
The target is the same in series [8]. The series can be described thus: Binding affinity to recombinant human C-terminal His6-tagged Bcl2A1 (1 to 152 residues) expressed in Escherichia coli assessed as adduct formation at 25 uM measured after 5 hrs by LC-MS analysis. Summed up:
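Bcl2A1 (5 μM) reacted with electrophilic peptide (25 μM) at pH 7.2 for 5 h. Protein adducts analysed by mass spectrometry.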

Series [9] in a line: Drug uptake in mitochondria of human U937 cells at 1 uM measured after 4 hrs using FITC-labeled compound by Hoechst and MitoTracker Deep Red dye-based confocal live cell microscopy. As to conditions: u-937, 4 h. The format is ADME. Summed up: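 Live U937 lymphoma cells given FITC-labelled peptide (1 μM) for 4 h. Nuclei stained with Hoechst and mitochondria with MitoTracker; colocalization imaged by confocal microscopy.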

Series [10] is described as follows: Cellular uptake in human U937 cells at 10 uM measured after 4 hrs by flow cytometry. The format is ADME, cell-based. Conditions: u-937, 4 h. For orientation: A flow cytometer gives signals particle by particle.

By IC50 is commonly meant the concentration at which inhibition is half-maximal.

Activity calls are given as the source filed them. The calls are words filed in the database; no cut-off is given here.

In the case of `C=CC(=O)NC[C@H](NC(=O)[C@@H](NC(C)=O)[C@@H](C)CC)C(=O)N[C@H](C(=O)N[C@@H](C)C(=O)N[C@@H](CCC(N)=O)C(=O)N[C@@H](CCC(=O)O)C(=O)N[C@@H](CC(C)C)C(=O)N[C@@H](CCCNC(=N)N)C(=O)N[C@@]1(C)CCCC=CCCC[C@@](C)(C(=O)N[C@@H](Cc2ccccc2)C(=O)N[C@@H](CC(N)=O)C(=O)N[C@@H](C)C(=O)N[C@@H](Cc2ccc(O)cc2)C(=O)N[C@@H](Cc2ccc(O)cc2)C(=O)N[C@@H](C)C(=O)N[C@@H](CCCNC(=N)N)C(=O)N[C@@H](CCCNC(=N)N)C(N)=O)NC(=O)[C@H](CC(=O)O)NC(=O)CNC(=O)[C@H]([C@@H](C)CC)NC1=O)[C@@H](C)CC`, on Bcl-2-related protein A1, the IC50 amounted to 8.5 nM and the Ki is < 0.1 nM. The Stability result in [1] is “Stable”. Also, the inhibition entry in series [2] is “Active”. Besides, the Stability result in series [3] is listed as “Stable”. For the same molecule, the T1/2 in series [4] came out at 28 min. Further, in series [5], the result was Active.
As for `CC[C@H](C)[C@H](NC(C)=O)C(=O)N[C@@H](Cc1c[nH]c2ccccc12)C(=O)N[C@H](C(=O)N[C@@H](C)C(=O)N[C@@H](CCC(N)=O)C(=O)N[C@@H](CCC(=O)O)C(=O)N[C@@H](CC(C)C)C(=O)N[C@@H](CCCNC(=N)N)C(=O)N[C@@]1(C)CCCC=CCCC[C@@](C)(C(=O)N[C@@H](Cc2ccccc2)C(=O)N[C@@H](CC(N)=O)C(=O)N[C@@H](C)C(=O)N[C@@H](Cc2ccc(O)cc2)C(=O)N[C@@H](Cc2ccc(O)cc2)C(=O)N[C@@H](C)C(=O)N[C@@H](CCCNC(=N)N)C(=O)N[C@@H](CCCNC(=N)N)C(N)=O)NC(=O)[C@H](CC(=O)O)NC(=O)CNC(=O)[C@H]([C@@H](C)CC)NC1=O)[C@@H](C)CC`, on Bcl-2-related protein A1, the IC50 amounted to 110 nM and the Ki is 32 nM. The Stability entry in series [1] is recorded as “Stable”. Besides, the inhibition result in series [6] is “Active”. In addition, the result in series [7] was Active. Also, in [5], the outcome was Active.
In the case of `CC[C@H](C)[C@H](NC(C)=O)C(=O)N[C@@H](CNC(=O)CCl)C(=O)N[C@H](C(=O)N[C@@H](C)C(=O)N[C@@H](CCC(N)=O)C(=O)N[C@@H](CCC(=O)O)C(=O)N[C@@H](CC(C)C)C(=O)N[C@@H](CCCNC(=N)N)C(=O)N[C@@]1(C)CCCC=CCCC[C@@](C)(C(=O)N[C@@H](Cc2ccccc2)C(=O)N[C@@H](CC(N)=O)C(=O)N[C@@H](C)C(=O)N[C@@H](Cc2ccc(O)cc2)C(=O)N[C@@H](Cc2ccc(O)cc2)C(=O)N[C@@H](C)C(=O)N[C@@H](CCCNC(=N)N)C(=O)N[C@@H](CCCNC(=N)N)C(N)=O)NC(=O)[C@H](CC(=O)O)NC(=O)CNC(=O)[C@H]([C@@H](C)CC)NC1=O)[C@@H](C)CC`, the outcome in series [8] was Active.
On to `C=CC(=O)NC[C@H](NC(=O)[C@@H](NC(=O)CCCCCNC(=O)c1cc(N=C=S)ccc1-c1c2ccc(=O)cc-2oc2cc(O)ccc12)[C@@H](C)CC)C(=O)N[C@H](C(=O)N[C@@H](C)C(=O)N[C@@H](CCC(N)=O)C(=O)N[C@@H](CCC(=O)O)C(=O)N[C@@H](CC(C)C)C(=O)N[C@@H](CCCNC(=N)N)C(=O)N[C@@]1(C)CCCC=CCCC[C@@](C)(C(=O)N[C@@H](Cc2ccccc2)C(=O)N[C@@H](CC(N)=O)C(=O)N[C@@H](C)C(=O)N[C@@H](Cc2ccc(O)cc2)C(=O)N[C@@H](Cc2ccc(O)cc2)C(=O)N[C@@H](C)C(=O)N[C@@H](CCCNC(=N)N)C(=O)N[C@@H](CCCNC(=N)N)C(N)=O)NC(=O)[C@H](CC(=O)O)NC(=O)CNC(=O)[C@H]([C@@H](C)CC)NC1=O)[C@@H](C)CC`, for which the Drug uptake entry in [9] and in series [10] was “Active” each time.
As for `C#CC(=O)NC[C@H](NC(=O)[C@@H](NC(C)=O)[C@@H](C)CC)C(=O)N[C@H](C(=O)N[C@@H](C)C(=O)N[C@@H](CCC(N)=O)C(=O)N[C@@H](CCC(=O)O)C(=O)N[C@@H](CC(C)C)C(=O)N[C@@H](CCCNC(=N)N)C(=O)N[C@@]1(C)CCCC=CCCC[C@@](C)(C(=O)N[C@@H](Cc2ccccc2)C(=O)N[C@@H](CC(N)=O)C(=O)N[C@@H](C)C(=O)N[C@@H](Cc2ccc(O)cc2)C(=O)N[C@@H](Cc2ccc(O)cc2)C(=O)N[C@@H](C)C(=O)N[C@@H](CCCNC(=N)N)C(=O)N[C@@H](CCCNC(=N)N)C(N)=O)NC(=O)[C@H](CC(=O)O)NC(=O)CNC(=O)[C@H]([C@@H](C)CC)NC1=O)[C@@H](C)CC`, the result in series [8] was Active.
